Data as given in ChEMBL document CHEMBL1135913, “Structure-based design, synthesis, and biological evaluation of irreversible human rhinovirus 3C protease inhibitors. 6. Structure-activity studies of orally bioavailable, 2-pyridone-containing peptidomimetics” (J Med Chem, 2002).

Assays:
[1] = molecular target: T1, Human rhinovirus A protease (Human rhinovirus sp., UniProt Q4U254); test: Inhibition of HRV Protease 3CP (serotype 14).; design: species or system Rhinovirus B
T1 sequence (Q4U254 whole entry): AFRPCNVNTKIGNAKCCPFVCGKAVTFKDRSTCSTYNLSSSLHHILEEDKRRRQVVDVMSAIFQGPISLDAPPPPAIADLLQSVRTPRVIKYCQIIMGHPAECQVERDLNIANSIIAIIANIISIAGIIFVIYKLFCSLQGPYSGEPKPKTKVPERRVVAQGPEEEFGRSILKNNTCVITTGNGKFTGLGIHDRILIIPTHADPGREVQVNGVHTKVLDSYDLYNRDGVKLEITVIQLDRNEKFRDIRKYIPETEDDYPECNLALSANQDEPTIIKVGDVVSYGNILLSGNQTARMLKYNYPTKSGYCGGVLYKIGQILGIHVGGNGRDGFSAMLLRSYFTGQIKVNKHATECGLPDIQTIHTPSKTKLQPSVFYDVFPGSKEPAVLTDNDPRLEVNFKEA

[2] = molecular target: T2, Human rhinovirus A protease (Human rhinovirus sp.) (UniProt Q4U254); test: cytotoxicity against HRV Protease 3CP (serotype 10); type: functional
T2 sequence (whole entry): T1 sequence (Q4U254 whole entry)

[3] = molecular target: T2, Human rhinovirus A protease (Human rhinovirus sp.); test: (§1) cytotoxicity against HRV Protease 3CP (serotype 14); type: functional
[4] = molecular target: T2, Human rhinovirus A protease (Human rhinovirus sp.); test: Inhibitory activity against Human Rhinovirus Protease 3C (serotype 14); settings: Rhinovirus B
[5] = molecular target: T2, Human rhinovirus A protease (Human rhinovirus sp.); test: cytotoxicity against HRV Protease 3CP (serotype 1A); type: functional
[6] = Loss of compound (%metabolized) after 30 min exposure to human liver microsomes; type: ADME, Microsome; settings: read-out: Metabolism
How it was run: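 Pooled human liver microsomes (1 mg/mL, 6–8 livers) with 2 mM NADPH in 100 mM potassium phosphate pH 7.4 were preincubated 1 min at 37 °C. Compound was added at 25 μM and incubated 30 min, then quenched with acetonitrile. Loss was measured against time-zero controls by reversed-phase HPLC with UV at 215 nm.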

[7] = molecular target: T2, Human rhinovirus A protease (Human rhinovirus sp.); test: cytotoxicity against HRV Protease 3CP (serotype 14),; type: functional
[8] = molecular target: T2, Human rhinovirus A protease (Human rhinovirus sp.); test: cytotoxicity against HRV Protease 3CP (serotype 10),; type: functional
[9] = molecular target: T2, Human rhinovirus A protease (Human rhinovirus sp.); test: cytotoxicity against HRV Protease 3CP (serotype 1A),; type: functional
[10] = molecular target: T2, Human rhinovirus A protease (Human rhinovirus sp.); test: (§2) cytotoxicity against Human Rhinovirus Protease 3C (serotype 14)
[11] = molecular target: T2, Human rhinovirus A protease (Human rhinovirus sp.); test: cytotoxicity against Human Rhinovirus Protease 3C (serotype 1A); type: functional
[12] = molecular target: T2, Human rhinovirus A protease (Human rhinovirus sp.); test: cytotoxicity against Human Rhinovirus Protease 3C (serotype 10); type: functional
[13] = molecular target: T2, Human rhinovirus A protease (Human rhinovirus sp.); test: as §2; type: functional
[14] = molecular target: T2, Human rhinovirus A protease (Human rhinovirus sp.); test: as §1
Homo sapiens [15] = organism: Homo sapiens; test: Loss of compound (%metabolized) after 30 min exposure to human liver microsomes; settings: read-out: Metabolism
[16] = AUC value after 15 mg/kg iv dose in Dogs; type: ADME, organism-based, Canis lupus familiaris; design: dose 15 mg/kg, route intravenous; settings: dog, plasma
How it was run: (§3)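 Dogs (n = 3) received the compound iv or orally in 80:20 propylene glycol:water at 15.0 mg/mL. Blood was sampled periodically for up to 24 h. Plasma levels were measured by LC-MS (detection limit 5 ng/mL). Parameters came from noncompartmental analysis of each animal's concentration–time data.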

[17] = molecular target: T2, Human rhinovirus A protease (Human rhinovirus sp.); test: cytotoxicity against HRV Protease 3CP (serotype 16); type: functional
[18] = molecular target: T2, Human rhinovirus A protease (Human rhinovirus sp.); test: cytotoxicity against HRV Protease 3CP (serotype 78); type: functional
[19] = Volume distribution after 15 mg/kg iv dose in Dogs; type: ADME, organism-based, Canis lupus familiaris; design: dose 15 mg/kg, route intravenous; settings: dog, in vivo, read-out: V; how it was run: as §3
[20] = molecular target: T2, Human rhinovirus A protease (Human rhinovirus sp.); test: cytotoxicity against HRV Protease 3CP (serotype 39); type: functional
[21] = Cmax value after 30 mg/kg po dose in Dogs; type: ADME, organism-based, Canis lupus familiaris; design: dose 30 mg/kg, route oral; settings: dog, in vivo; how it was run: as §3
[22] = AUC value after 30 mg/kg po dose in Dogs; type: ADME, organism-based, Canis lupus familiaris; design: dose 30 mg/kg, route oral; settings: dog, plasma; how it was run: as §3
[23] = molecular target: T2, Human rhinovirus A protease (Human rhinovirus sp.); test: cytotoxicity against HRV Protease 3CP (serotype 13); type: functional
[24] = Plasma clearance after 15 mg/kg iv dose in Dogs; type: ADME, organism-based, Canis lupus familiaris; design: dose 15 mg/kg, route intravenous; settings: dog; how it was run: as §3
[25] = molecular target: T2, Human rhinovirus A protease (Human rhinovirus sp.); test: cytotoxicity against HRV Protease 3CP (serotype 2); type: functional
[26] = molecular target: T2, Human rhinovirus A protease (Human rhinovirus sp.); test: cytotoxicity against HRV Protease 3CP (serotype 25); type: functional
Homo sapiens [27] = organism: Homo sapiens; test: Half life upon exposure to human plasma
[28] = Plasma clearance after 30 mg/kg po dose in Dogs; type: ADME, organism-based, Canis lupus familiaris; design: dose 30 mg/kg, route oral; settings: dog; how it was run: as §3
[29] = Tmax value after 15 mg/kg iv dose in Dogs; type: ADME, organism-based, Canis lupus familiaris; design: dose 15 mg/kg, route intravenous; settings: dog, in vivo; how it was run: as §3
[30] = Oral bioavailability after 30 mg/kg po dose in Dogs; type: ADME, organism-based, Canis lupus familiaris; settings: dog, in vivo; how it was run: as §3
[31] = Tmax value after 30 mg/kg po dose in Dogs; type: ADME, organism-based, Canis lupus familiaris; design: dose 30 mg/kg, route oral; settings: dog, in vivo; how it was run: as §3
[32] = molecular target: T2, Human rhinovirus A protease (Human rhinovirus sp.); test: cytotoxicity against HRV Protease 3CP (serotype Hanks); type: functional
[33] = molecular target: T2, Human rhinovirus A protease (Human rhinovirus sp.); test: cytotoxicity against HRV Protease 3CP (serotype 23); type: functional
[34] = molecular target: T2, Human rhinovirus A protease (Human rhinovirus sp.); test: cytotoxicity against HRV Protease 3CP (serotype 19); type: functional
[35] = Cmax value after 15 mg/kg iv dose in Dogs; type: ADME, organism-based, Canis lupus familiaris; design: dose 15 mg/kg, route intravenous; settings: dog, in vivo; how it was run: as §3
[36] = molecular target: T2, Human rhinovirus A protease (Human rhinovirus sp.); test: cytotoxicity against HRV Protease 3CP (serotype 3); type: functional
[37] = Half life period after 30 mg/kg po dose in Dogs; type: ADME, organism-based, Canis lupus familiaris; design: dose 30 mg/kg, route oral; settings: dog, in vivo; how it was run: as §3
[38] = molecular target: T2, Human rhinovirus A protease (Human rhinovirus sp.); test: cytotoxicity against HRV Protease 3CP (serotype 9); type: functional
[39] = Half life period after 15 mg/kg iv dose in Dogs; type: ADME, organism-based, Canis lupus familiaris; design: dose 15 mg/kg, route intravenous; settings: dog, in vivo; how it was run: as §3
Canis familiaris = test: Volume distribution after 30 mg/kg po dose in Dogs; type: ADME, organism-based, Canis lupus familiaris; design: dose 30 mg/kg, route oral; settings: dog, in vivo; how it was run: as §3
[40] = molecular target: T2, Human rhinovirus A protease (Human rhinovirus sp.); test: cytotoxicity against HRV Protease 3CP (serotype 11); type: functional

Q: With `CCOC(=O)/C=C/[C@H](C[C@@H]1CCNC1=O)NC(=O)[C@H](Cc1ccc(F)cc1)n1cccc(NC(=O)c2cc(C)on2)c1=O` as the compound, how does the EC50 [1] read?
A: 0.002 µM

Q: And the CC50 [2]?
A: > 10 µM

Q: And the CC50 [3]?
A: > 10 µM

Q: And the K obs / 1 [4]?
A: 1.25e+06 M⁻¹ s⁻¹

Q: What about the CC50 [5] of the same compound?
A: > 10 µM

Q: What about the metabolised at 0.5 h [6] of the same compound?
A: 95%

Q: Which results are given for `CCOC(=O)/C=C/[C@H](CCC(N)=O)NC(=O)[C@H](Cc1ccc(F)c(F)c1)n1cccc(NC(=O)OCc2ccccc2)c1=O`?
A: EC50 [1]: 0.003 µM; CC50 [7]: > 10 µM; CC50 [8]: > 10 µM; CC50 [9]: > 10 µM; K obs / 1 [4]: 193000 M⁻¹ s⁻¹

Q: With `CCOC(=O)/C=C/[C@H](CCC(N)=O)NC(=O)[C@H](Cc1ccccc1)NC(=O)[C@H](CC(C)C)NC(=O)OCc1ccccc1` as the compound, how does the CC50 [10] read?
A: > 320 µM

Q: Which CC50 [11] does the source give for `CCOC(=O)/C=C/[C@H](CCC(N)=O)NC(=O)[C@H](Cc1ccccc1)n1cccc(NC(=O)OCc2ccccc2)c1=O` here?
A: > 10 µM

Q: What about the CC50 [12] of the same compound?
A: > 10 µM

Q: And the CC50 [13]?
A: 50 µM

Q: What does the source list for `Cc1cc(CCCOc2c(C)cc(-c3noc(C(F)(F)F)n3)cc2C)on1` [PLECONARIL]?
A: EC50 [1]: 0.058 µM; CC50 [14]: > 10 µM

Q: What does the source list for `CCOC(=O)/C=C/[C@H](CCC(N)=O)NC(=O)[C@H](Cc1ccccc1)n1cccc(NC(=O)C2CCCO2)c1=O` (stereo not given in full)?
A: EC50 [1]: 1.78 µM; K obs / 1 [4]: 3750 M⁻¹ s⁻¹; CC50 [14]: > 10 µM

Q: With `CCOC(=O)/C=C/[C@H](CCC(N)=O)NC(=O)[C@H](Cc1ccccc1)n1cccc(NC(=O)c2cc(Cl)on2)c1=O` as the compound, how does the EC50 [1] read?
A: 0.024 µM

Q: And the K obs / 1 [4]?
A: 134000 M⁻¹ s⁻¹

Q: And the CC50 [14]?
A: > 10 µM

Q: With `CCOC(=O)/C=C/[C@H](CCC(N)=O)NC(=O)[C@H](Cc1ccccc1)n1cccc(NC(C)=O)c1=O` as the compound, how does the EC50 [1] read?
A: 0.888 µM

Q: What about the K obs / 1 [4] of the same compound?
A: 7660 M⁻¹ s⁻¹

Q: And the CC50 [14]?
A: > 10 µM

Q: Which metabolised at 0.5 h (Homo sapiens [15]) does the source give for `Cc1cc(C(=O)Nc2cccn([C@@H](Cc3ccc(F)c(F)c3)C(=O)N[C@H](/C=C/C(=O)OC(C)C)C[C@@H]3CCNC3=O)c2=O)no1` here?
A: 55%

Q: What about the AUC [16] of the same compound?
A: 17100 ng·h/mL

Q: What about the CC50 [17] of the same compound?
A: > 10 µM

Q: What about the CC50 [2] of the same compound?
A: > 10 µM

Q: And the CC50 [18]?
A: > 10 µM

Q: And the Vd [19]?
A: 4.2 L/kg

Q: What about the CC50 [3] of the same compound?
A: > 10 µM

Q: What about the CC50 [20] of the same compound?
A: > 10 µM

Q: What about the Cmax [21] of the same compound?
A: 3500 ng/mL

Q: And the AUC [22]?
A: 16300 ng·h/mL

Q: And the CC50 [23]?
A: > 10 µM

Q: What about the clearance [24] of the same compound?
A: 14.7 mL/min/kg

Q: What about the CC50 [25] of the same compound?
A: > 10 µM

Q: What about the CC50 [26] of the same compound?
A: > 10 µM

Q: And the half-life (Homo sapiens [27])?
A: 9.7 h

Q: What about the CL/F [28] of the same compound?
A: 33 mL/min/kg

Q: And the CC50 [5]?
A: > 10 µM

Q: And the Tmax [29]?
A: 4 min

Q: And the bioavailability [30]?
A: 48%

Q: And the Tmax [31]?
A: 1.17 h

Q: And the CC50 [32]?
A: > 10 µM

Q: And the CC50 [33]?
A: > 10 µM

Q: And the CC50 [34]?
A: > 10 µM

Q: What about the Cmax [35] of the same compound?
A: 10600 ng/mL

Q: What about the CC50 [36] of the same compound?
A: > 10 µM

Q: And the half-life [37]?
A: 3.4 h

Q: And the CC50 [38]?
A: > 10 µM

Q: And the half-life [39]?
A: 3.23 h

Q: What about the V (Canis familiaris) of the same compound?
A: 9.6 L/kg

Q: What about the CC50 [40] of the same compound?
A: > 10 µM

Q: Which results are given for `CCOC(=O)/C=C/[C@H](CCC(N)=O)NC(=O)[C@H](Cc1ccccc1)n1cccc(NC(=O)C(C)(C)C)c1=O`?
A: EC50 [1]: 0.518 µM; K obs / 1 [4]: 5040 M⁻¹ s⁻¹; CC50 [14]: > 10 µM

Q: With `CCOC(=O)/C=C/[C@H](CCC(N)=O)NC(=O)[C@H](Cc1ccccc1)n1ccc(C)c(NC(=O)OCc2ccccc2)c1=O` as the compound, how does the K obs / 1 [4] read?
A: 25800 M⁻¹ s⁻¹
